Usually IC50 stands for the point on the concentration scale where inhibition reaches its midpoint. The inhibition is the percentage by which the read-out fell short of the control.

Data on 23 molecules can be found in ChEMBL document CHEMBL4715751, “Novel N-substituted indole Schiff bases as dual inhibitors of cyclooxygenase-2 and 5-lipoxygenase enzymes: Synthesis, biological activities in vitro and docking study” (Eur J Med Chem, 2016).

For data set [1], the system named is HUVEC. Nature of the data set: Antiinflammatory activity in HUVEC assessed as reduction in TNF-alpha-induced E-selectin expression at 50 uM preincubated for 30 mins followed by TNF-alpha addition and measured after 4 hrs by ELISA. It counts as functional. The settings on record: Homo sapiens, time 4.5 hrs. The method, boiled down:
(§1)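 HUVECs seeded at 1×10^4/well and grown to confluence; indole derivatives (50 μM) added 30 min before TNFα 10 ng/ml, then 4 h further incubation. Cells fixed and E-selectin (ELAM) measured by ELISA. Parallel Calcein AM read-out monitored non-specific toxicity. Curcumin 10 μM served as positive control.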
(ELISA stands for enzyme-linked immunosorbent assay.)

In the next data set the test system is BJ. Nature of the data set: Cytotoxicity against human BJ cells assessed as reduction in cell viability after 72 hrs by calcein-AM staining based fluorescence analysis. In outline: (§2)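 Cells in DMEM with 10% FBS, 2 mmol/l L-glutamine, penicillin/streptomycin, 37 °C, 5% CO2. About 1.0×10^5 cells/ml plated, stabilized 24 h, then compounds added from DMSO stocks (final DMSO ≤0.6%), six 3-fold dilutions, top final concentration generally 50 µM. After 72 h, Calcein AM added for 1 h. Fluorescence expressed as % of DMSO controls; IC50 taken from dose-response curves. Means ±SD of three independent experiments in triplicate.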

The next data set has as its system CCRF-CEM. Nature of the data set: Cytotoxicity against human CEM cells assessed as reduction in cell viability after 72 hrs by calcein-AM staining based fluorescence analysis. The method, boiled down: as §2
For the next data set, the system named is MCF7. Nature of the data set: Cytotoxicity against human MCF7 cells assessed as reduction in cell viability after 72 hrs by calcein-AM staining based fluorescence analysis. The settings on record: MCF7, 72 h. The method, boiled down:
as §2

The subject of a further data set is HeLa. Nature of the data set: Cytotoxicity against human HeLa cells assessed as reduction in cell viability after 72 hrs by calcein-AM staining based fluorescence analysis. In outline: as §2
Data set [2] deals with HUVEC. Nature of the data set: Antiinflammatory activity in HUVEC assessed as reduction in TNF-alpha-induced E-selectin expression at 30 to 50 uM preincubated for 30 mins followed by TNF-alpha addition and measured after 4 hrs by ELISA. It counts as functional. The settings on record: dose 30-50 µM, time 4.5 hrs; for Activity: Homo sapiens. The method, boiled down: as §1

Data set [3] is described as follows: Inhibition of potato 5-LOX assessed as reduction in hydroperoxide level by EIA method. On the set-up: species or system Solanum tuberosum. The method, boiled down:
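Potato 5-LOX kit detecting hydroperoxides formed by lipoxygenation. Compounds dissolved in minimal DMSO and diluted in 0.1 M Tris HCl, pH 7.4, tested at 0.001, 1, 5, 10 μM. IC50 derived per the manufacturer's instructions, mean of two determinations.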

For data set [4], the system named is HUVEC. Nature of the data set: Cytotoxicity against HUVEC assessed as reduction in cell viability measured after 24 hrs by calcein-AM staining based fluorescence analysis. On the set-up: species or system Homo sapiens. The settings on record: for Activity: human, huvec, time 24 hrs.
In data set [5] the target is T1, Prostaglandin G/H synthase 1 (Ovis aries, UniProt P05979).
T1 sequence (P05979 whole entry): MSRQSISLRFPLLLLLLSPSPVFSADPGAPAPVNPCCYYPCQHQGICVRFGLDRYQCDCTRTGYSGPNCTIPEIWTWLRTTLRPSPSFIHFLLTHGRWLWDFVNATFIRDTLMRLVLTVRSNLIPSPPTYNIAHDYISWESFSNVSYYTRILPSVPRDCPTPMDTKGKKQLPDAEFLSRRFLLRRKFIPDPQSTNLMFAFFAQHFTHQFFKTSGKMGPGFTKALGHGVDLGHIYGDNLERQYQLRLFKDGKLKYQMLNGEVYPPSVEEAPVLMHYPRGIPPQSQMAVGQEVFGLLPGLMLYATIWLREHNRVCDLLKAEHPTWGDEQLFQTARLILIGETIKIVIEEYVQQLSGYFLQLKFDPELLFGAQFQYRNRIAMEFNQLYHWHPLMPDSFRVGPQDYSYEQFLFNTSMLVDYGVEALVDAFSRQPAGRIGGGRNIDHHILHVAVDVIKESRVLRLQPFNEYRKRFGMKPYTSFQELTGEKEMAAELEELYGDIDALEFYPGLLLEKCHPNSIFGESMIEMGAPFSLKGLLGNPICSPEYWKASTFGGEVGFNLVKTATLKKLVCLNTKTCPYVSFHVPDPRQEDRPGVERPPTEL
Nature of the data set: Inhibition of ovine COX-1 assessed as appearance of oxidized TMPD level by EIA method.

Calls of active or inactive are those of the source. No cut-off for these calls is given here.

`Cc1ccc(NC(=O)Cn2cc(/C=N/c3c(C)n(C)n(-c4ccccc4)c3=O)c3ccccc32)cc1`: the result in the data set with HUVEC [1] was Active. Further, the half-inhibitory concentration (IC50) with BJ is 49 µM; with CCRF-CEM it was 42 µM; in the data set with MCF7, > 50 µM; in the data set with HeLa it was > 50 µM.

Turning to `Cc1c(/N=C/c2cn(CC(=O)Nc3ccccc3)c3ccccc23)c(=O)n(-c2ccccc2)n1C`, in the data set with HUVEC [1], the result was Active. Further, the IC50 with BJ, with CCRF-CEM, with MCF7 and in the data set with HeLa was > 50 µM in each case.

`Cc1c(/N=C/c2cn(C(=O)c3ccc(Cl)cc3)c3ccccc23)c(=O)n(-c2ccccc2)n1C`: the result in the data set on HUVEC [2] was Active. Moreover, the figures for the IC50 in data set [3] and in data set [5] were 9.11 µM and 9.25 µM, respectively. The Activity entry in the data set on HUVEC [4] is “Non-Toxic”.

Turning to `O=C(c1ccccc1)n1cc(/C=N/n2cnnc2)c2ccccc21`, the result in the data set with HUVEC [2] was Active. The IC50 in data set [3] worked out at 6.54 µM; in [5] it was 10.4 µM. Besides, the Activity entry in the data set on HUVEC [4] is recorded as “Non-Toxic”.

Turning to `COc1ccc(NC(=O)Cn2cc(/C=N/c3c(C)n(C)n(-c4ccccc4)c3=O)c3ccccc32)cc1`, the result in the data set with HUVEC [1] was Active. Besides, the IC50 in the data set on BJ was 50 µM; in the data set with CCRF-CEM, 50 µM; with MCF7, > 50 µM; in the data set with HeLa it was > 50 µM.

For `COc1ccc(NC(=O)Cn2cc(/C=N/n3cnnc3)c3ccccc32)cc1`, the inhibition at 50 µM with HUVEC [1] was found to be 15%. Moreover, the IC50 in the data set with BJ, with CCRF-CEM, in the data set with MCF7 and in the data set on HeLa was > 50 µM throughout.

For `Cc1ccc(C(=O)n2cc(/C=N/n3cnnc3)c3ccccc32)cc1`, the “inhibition (INH)” value with HUVEC [2] is given as 33%. Also, the IC50 in [3] amounted to 6.54 µM; in [5] it was 7.89 µM. The Activity entry in the data set with HUVEC [4] is “Non-Toxic”.

Consider `CC(=O)c1ccc(NC(=O)Cn2cc(/C=N/n3cnnc3)c3ccccc32)cc1`, for which the outcome in the data set with HUVEC [1] was Active. Besides, the IC50 in the data set with BJ, in the data set with CCRF-CEM, with MCF7 and in the data set with HeLa was > 50 µM in each case.

In the case of `Cc1ccc(C(=O)n2cc(/C=N/c3c(C)n(C)n(-c4ccccc4)c3=O)c3ccccc32)cc1`, the outcome with HUVEC [2] was Active. For the same molecule, the values for the IC50 in data set [3] and in data set [5] were 5.78 µM and 10.8 µM, respectively. Further, the Activity entry in the data set on HUVEC [4] is recorded as “Non-Toxic”.

As to `CCOC(=O)c1ccc(NC(=O)Cn2cc(/C=N/c3c(C)n(C)n(-c4ccccc4)c3=O)c3ccccc32)cc1`, the result in the data set on HUVEC [1] was Active. Moreover, the IC50 in the data set with BJ is 50 µM; in the data set on CCRF-CEM, 29.7 µM; with MCF7, 38.1 µM; in the data set on HeLa it was 24.8 µM.

Consider `C(=N\n1cnnc1)/c1c[nH]c2ccccc12`, for which the outcome in the data set with HUVEC [1] was Active. The IC50 in the data set on BJ was > 50 µM; in the data set on CCRF-CEM, > 50 µM; with MCF7 it was > 50 µM; in the data set on HeLa, 9.9 µM.

Consider `Cc1c(/N=C/c2cn(CC(=O)Nc3ccc(O)cc3)c3ccccc23)c(=O)n(-c2ccccc2)n1C`, for which the outcome with HUVEC [1] was Active. In addition, the half-inhibitory concentration (IC50) was 50 µM with BJ, > 50 µM in the data set with CCRF-CEM, > 50 µM in the data set on MCF7 and > 50 µM in the data set on HeLa.

Take `CC(=O)c1ccc(NC(=O)Cn2cc(/C=N/c3c(C)n(C)n(-c4ccccc4)c3=O)c3ccccc32)cc1`: the outcome in the data set on HUVEC [1] was Active. The IC50 was > 50 µM with BJ, 42.9 µM in the data set with CCRF-CEM, > 50 µM with MCF7 and > 50 µM in the data set with HeLa.

Consider `Cc1ccc(NC(=O)Cn2cc(/C=N/n3cnnc3)c3ccccc32)cc1`, for which the result with HUVEC [1] was Active. Further, the half-maximal inhibitory concentration (IC50) in the data set with BJ, in the data set with CCRF-CEM, in the data set on MCF7 and in the data set on HeLa was > 50 µM throughout.

Consider `Cc1c(/N=C/c2cn(C(=O)c3ccccc3)c3ccccc23)c(=O)n(-c2ccccc2)n1C`, for which the result with HUVEC [2] was Active. Besides, the IC50 in data set [3] turned out to be 7.54 µM; in [5] it was 7.65 µM. The Activity result in the data set with HUVEC [4] is listed as “Non-Toxic”.

`O=c1c(O)c(-c2ccc(O)c(O)c2)oc2cc(O)cc(O)c12` [QUERCETIN]: in data set [3], the IC50 was found to be 5.96 µM.

As for `O=C(c1ccc(Cl)cc1)n1cc(/C=N/n2cnnc2)c2ccccc21`, the outcome in the data set on HUVEC [2] was Active. Moreover, the IC50 came out at 8.11 µM in data set [3] and 8.65 µM in data set [5]. Also, the Activity result in the data set with HUVEC [4] is listed as “Non-Toxic”.

Consider `C(=N\n1cnnc1)/c1cn(Cc2ccccc2)c2ccccc12`, for which the result in the data set with HUVEC [2] was Active. For the same molecule, the IC50 was 7.41 µM in data set [3]; 14.9 µM in the data set with HUVEC [4] (Homo sapiens, HUVEC); 9.21 µM in data set [5].

Turning to `O=C(Cn1cc(/C=N/n2cnnc2)c2ccccc21)Nc1ccc(O)cc1`, the outcome with HUVEC [1] was Active. Besides, the IC50 in the data set with BJ, with CCRF-CEM, in the data set with MCF7 and in the data set on HeLa was > 50 µM throughout.

Take `O=C(Cn1cc(/C=N/n2cnnc2)c2ccccc21)Nc1ccccc1`: the result in the data set on HUVEC [1] was Active. For the same molecule, the IC50 with BJ, in the data set on CCRF-CEM, with MCF7 and in the data set with HeLa was > 50 µM throughout.

With `CCOC(=O)c1ccc(NC(=O)Cn2cc(/C=N/n3cnnc3)c3ccccc32)cc1`, the inhibition at 50 µM in the data set with HUVEC [1] came out at 15%. The IC50 with BJ was 31.3 µM; in the data set with CCRF-CEM, > 50 µM; in the data set on MCF7, > 50 µM; in the data set on HeLa, > 50 µM.

On to `Cc1c(/N=C/c2c[nH]c3ccccc23)c(=O)n(-c2ccccc2)n1C`, for which the outcome in the data set with HUVEC [1] was Active. The 50% inhibitory concentration (IC50) in the data set with BJ, in the data set with CCRF-CEM, in the data set with MCF7 and in the data set on HeLa was > 50 µM each time.

For `Cc1c(/N=C/c2cn(Cc3ccccc3)c3ccccc23)c(=O)n(-c2ccccc2)n1C`, the outcome with HUVEC [2] was Active. Moreover, the IC50 in data set [3] turned out to be 5.98 µM; in data set [5], 11.2 µM. Also, the Activity entry in the data set with HUVEC [4] was “Non-Toxic”.
